Molecules are shown by their SMILES. Calls of active or inactive are those of the source. No cut-off for these calls is given here. Some results are limits rather than exact numbers.

Assay [1] concerns the target T1, Metabotropic glutamate receptor 5 (Homo sapiens, UniProt P41594). The assay is described as follows: Reversal of antagonist activity at human mGluR5 expressed in CHO cells in presence of L-glutamate mGluR5 agonist at 10 uM by FLIPR assay. It counts as functional, cell-based.
Target sequence in this assay (P41594 21-1212 limits assumed): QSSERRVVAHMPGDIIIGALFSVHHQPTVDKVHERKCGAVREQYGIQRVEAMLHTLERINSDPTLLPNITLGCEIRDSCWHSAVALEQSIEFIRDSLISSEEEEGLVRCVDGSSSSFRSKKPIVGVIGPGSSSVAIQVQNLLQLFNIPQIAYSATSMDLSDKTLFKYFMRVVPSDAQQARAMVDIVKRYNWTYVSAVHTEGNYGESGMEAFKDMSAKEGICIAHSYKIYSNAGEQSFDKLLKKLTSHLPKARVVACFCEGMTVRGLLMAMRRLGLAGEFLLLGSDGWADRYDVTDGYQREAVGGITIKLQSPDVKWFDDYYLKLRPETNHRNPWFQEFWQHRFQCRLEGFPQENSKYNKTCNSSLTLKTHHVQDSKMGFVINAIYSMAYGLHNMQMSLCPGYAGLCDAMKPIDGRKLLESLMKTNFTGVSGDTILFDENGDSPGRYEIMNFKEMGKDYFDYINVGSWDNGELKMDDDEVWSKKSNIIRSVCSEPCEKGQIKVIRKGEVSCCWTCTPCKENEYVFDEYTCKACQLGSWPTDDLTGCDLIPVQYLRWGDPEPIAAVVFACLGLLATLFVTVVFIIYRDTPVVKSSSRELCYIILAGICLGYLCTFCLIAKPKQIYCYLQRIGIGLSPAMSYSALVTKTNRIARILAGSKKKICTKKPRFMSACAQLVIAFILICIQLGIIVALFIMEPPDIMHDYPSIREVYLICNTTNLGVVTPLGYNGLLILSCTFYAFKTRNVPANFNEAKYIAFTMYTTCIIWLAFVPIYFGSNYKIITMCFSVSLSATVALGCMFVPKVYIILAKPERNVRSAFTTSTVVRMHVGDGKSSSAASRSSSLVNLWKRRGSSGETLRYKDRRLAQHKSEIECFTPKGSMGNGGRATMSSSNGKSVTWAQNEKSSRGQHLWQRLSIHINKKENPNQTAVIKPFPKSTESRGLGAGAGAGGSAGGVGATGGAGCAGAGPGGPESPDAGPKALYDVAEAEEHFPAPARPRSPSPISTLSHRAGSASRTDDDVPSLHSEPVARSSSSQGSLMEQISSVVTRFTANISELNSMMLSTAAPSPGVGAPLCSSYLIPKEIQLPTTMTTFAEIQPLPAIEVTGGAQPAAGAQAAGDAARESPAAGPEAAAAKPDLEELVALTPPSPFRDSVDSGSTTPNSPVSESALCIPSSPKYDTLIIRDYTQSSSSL
The target of assay [2] is T1, Metabotropic glutamate receptor 5. Briefly: Positive modulation of human mGluR5 assessed as fold left shift of L-glutamate EC50 by calcium FLIPR assay.
Target sequence in this assay (P41594 21-1212 limits assumed): as above
The target in assay [3] is Metabotropic glutamate receptor 5 (Rattus norvegicus) (UniProt P31424). Briefly: Positive modulation of rat mGluR5 assessed as fold left shift of L-quisqualate EC50 by calcium FLIPR assay.
In assay [4] the target is T2, Metabotropic glutamate receptor 5 (Rattus norvegicus, UniProt P31424). Briefly: Antagonist activity at mGluR5 in Sprague-Dawley rat astrocyte assessed as L-quisqualate induced potentiation of intracellular calcium level by FLIPR assay. It counts as functional, cell-based. On the technique in general: Calcium assays in cells follow changes in intracellular calcium, usually with a dye or a luminescent sensor.

Assay [5] concerns the target T2, Metabotropic glutamate receptor 5. Briefly: Displacement of [3H]MPEP from rat mGluR5. For orientation: In a radioligand displacement assay an active substance lowers the binding of a labelled ligand.
In assay [6] the target is Metabotropic glutamate receptor 5 (Rattus norvegicus) (UniProt P31424). Briefly: Reversal of antagonist activity at Sprague-Dawley rat astrocyte mGluR5 in presence of L-quisqualate mGluR5 agonist at 10 uM by FLIPR assay. The class given is functional.
Assay [7] addresses T3, Metabotropic glutamate receptor 1 (Rattus norvegicus, UniProt P23385). Briefly: Antagonist activity at rat mGluR1 expressed in cerebellar granule cells assessed as accumulation of [3H]inositol phosphate. The class given is functional, cell-based.
Assay [8] concerns the target Metabotropic glutamate receptor 5 (Rattus norvegicus) (UniProt P31424). Briefly: Displacement of [3H]MPEP from rat mGluR5 upto 10 uM. An outline of the steps: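 Membranes were washed four times in 50 mM Tris-HCl pH 8.0 and resuspended in 50 mM Tris-HCl pH 7.5. 125–250 µg protein was incubated with 5 nM [3H]MPEP and test agent (up to 10 µM), up to 5% DMSO, 60 min at RT. Nonspecific binding: 10 µM MPEP. Filtered on glass fibre filters, rinsed with ice-cold buffer, then scintillation counted.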

The target of assay [9] is Metabotropic glutamate receptor 1 (Rattus norvegicus) (UniProt P23385). The assay is described as follows: (§1) Antagonist activity at rat mGluR1 by FLIPR assay. It counts as functional.
Sequence of Metabotropic glutamate receptor 1 (Rattus norvegicus) (P23385 19-1199 limits assumed): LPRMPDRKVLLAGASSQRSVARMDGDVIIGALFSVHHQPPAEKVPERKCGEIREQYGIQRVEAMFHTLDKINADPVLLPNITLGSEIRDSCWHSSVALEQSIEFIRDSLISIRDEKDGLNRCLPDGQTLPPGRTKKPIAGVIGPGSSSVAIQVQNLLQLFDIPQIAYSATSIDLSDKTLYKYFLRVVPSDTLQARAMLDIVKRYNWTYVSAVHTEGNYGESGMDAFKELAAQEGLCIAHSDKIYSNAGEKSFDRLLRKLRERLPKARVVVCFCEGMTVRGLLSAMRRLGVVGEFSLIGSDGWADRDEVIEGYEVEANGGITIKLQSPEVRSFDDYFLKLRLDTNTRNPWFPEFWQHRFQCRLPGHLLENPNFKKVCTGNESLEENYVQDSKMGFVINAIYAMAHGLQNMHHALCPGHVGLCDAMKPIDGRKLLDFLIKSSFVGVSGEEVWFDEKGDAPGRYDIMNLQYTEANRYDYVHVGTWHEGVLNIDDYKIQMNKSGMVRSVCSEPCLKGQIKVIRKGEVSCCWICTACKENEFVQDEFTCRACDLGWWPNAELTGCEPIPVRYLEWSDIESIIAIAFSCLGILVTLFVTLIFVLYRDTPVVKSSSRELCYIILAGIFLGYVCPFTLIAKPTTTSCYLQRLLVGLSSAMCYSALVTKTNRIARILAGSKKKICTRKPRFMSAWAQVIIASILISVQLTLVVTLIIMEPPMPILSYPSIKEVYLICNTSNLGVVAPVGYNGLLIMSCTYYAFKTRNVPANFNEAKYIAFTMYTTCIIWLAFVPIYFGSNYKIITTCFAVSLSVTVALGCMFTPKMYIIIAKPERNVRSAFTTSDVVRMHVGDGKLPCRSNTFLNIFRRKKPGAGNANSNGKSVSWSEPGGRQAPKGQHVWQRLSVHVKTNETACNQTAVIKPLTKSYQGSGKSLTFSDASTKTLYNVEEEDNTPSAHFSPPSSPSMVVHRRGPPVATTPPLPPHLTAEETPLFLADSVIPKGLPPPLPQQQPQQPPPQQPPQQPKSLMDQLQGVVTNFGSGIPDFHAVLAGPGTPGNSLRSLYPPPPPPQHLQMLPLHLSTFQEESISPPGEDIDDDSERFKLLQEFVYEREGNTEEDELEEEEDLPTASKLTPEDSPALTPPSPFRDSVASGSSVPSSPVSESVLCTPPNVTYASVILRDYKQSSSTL
For assay [10], the target named is T3, Metabotropic glutamate receptor 1. The description is as §1. The class given is functional.
Assay [11] has as its target T1, Metabotropic glutamate receptor 5. The assay is described as follows: Antagonist activity at human mGluR5 expressed in CHO cells assessed as L-glutamate induced potentiation of intracellular calcium level by FLIPR assay. The class given is functional, cell-based. An outline of the steps:
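Human mGluR5 FLIPR calcium assay. Cells were loaded with Ca-sensitive dye for 2 h at RT in HEPES-buffered saline, pH 7.3. The dye kit contained glutamic-pyruvate transferase, Na-pyruvate and pyridoxal phosphate to avoid glutamate build-up. Compounds were preincubated 5 min before L-glutamate, and the intracellular calcium rise was read as RFU.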
Target sequence in this assay (P41594 whole entry): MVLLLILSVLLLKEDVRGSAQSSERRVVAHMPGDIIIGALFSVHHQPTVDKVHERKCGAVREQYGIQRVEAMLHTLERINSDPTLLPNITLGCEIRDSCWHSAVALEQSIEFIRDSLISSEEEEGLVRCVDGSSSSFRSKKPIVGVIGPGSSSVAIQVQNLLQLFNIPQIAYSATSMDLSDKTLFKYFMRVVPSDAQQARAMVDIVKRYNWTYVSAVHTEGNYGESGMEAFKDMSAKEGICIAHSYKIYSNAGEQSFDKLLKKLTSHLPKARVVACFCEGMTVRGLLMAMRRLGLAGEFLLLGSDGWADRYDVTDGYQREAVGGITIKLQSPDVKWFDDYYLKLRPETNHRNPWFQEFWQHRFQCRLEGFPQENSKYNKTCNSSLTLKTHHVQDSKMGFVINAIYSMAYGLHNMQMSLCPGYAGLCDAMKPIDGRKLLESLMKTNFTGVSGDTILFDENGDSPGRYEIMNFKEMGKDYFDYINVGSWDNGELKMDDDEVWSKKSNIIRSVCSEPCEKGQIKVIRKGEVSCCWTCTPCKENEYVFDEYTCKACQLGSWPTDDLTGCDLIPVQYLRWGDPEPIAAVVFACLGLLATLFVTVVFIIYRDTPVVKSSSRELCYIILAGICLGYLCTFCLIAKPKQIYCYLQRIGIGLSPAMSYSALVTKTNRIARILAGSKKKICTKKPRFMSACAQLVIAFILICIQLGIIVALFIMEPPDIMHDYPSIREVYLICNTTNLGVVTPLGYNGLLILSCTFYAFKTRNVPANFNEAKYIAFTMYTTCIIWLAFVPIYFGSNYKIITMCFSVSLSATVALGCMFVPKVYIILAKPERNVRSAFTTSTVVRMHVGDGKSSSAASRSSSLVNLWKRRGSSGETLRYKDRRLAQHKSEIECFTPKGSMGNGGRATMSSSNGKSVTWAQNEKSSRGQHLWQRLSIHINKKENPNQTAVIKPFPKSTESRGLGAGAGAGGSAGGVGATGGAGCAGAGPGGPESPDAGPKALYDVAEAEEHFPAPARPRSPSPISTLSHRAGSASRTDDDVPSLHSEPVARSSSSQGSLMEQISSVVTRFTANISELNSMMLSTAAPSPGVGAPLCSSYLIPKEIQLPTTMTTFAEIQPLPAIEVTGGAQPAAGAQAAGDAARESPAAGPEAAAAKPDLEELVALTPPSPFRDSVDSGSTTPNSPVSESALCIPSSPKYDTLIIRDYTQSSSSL

T3 sequence (P23385 whole entry): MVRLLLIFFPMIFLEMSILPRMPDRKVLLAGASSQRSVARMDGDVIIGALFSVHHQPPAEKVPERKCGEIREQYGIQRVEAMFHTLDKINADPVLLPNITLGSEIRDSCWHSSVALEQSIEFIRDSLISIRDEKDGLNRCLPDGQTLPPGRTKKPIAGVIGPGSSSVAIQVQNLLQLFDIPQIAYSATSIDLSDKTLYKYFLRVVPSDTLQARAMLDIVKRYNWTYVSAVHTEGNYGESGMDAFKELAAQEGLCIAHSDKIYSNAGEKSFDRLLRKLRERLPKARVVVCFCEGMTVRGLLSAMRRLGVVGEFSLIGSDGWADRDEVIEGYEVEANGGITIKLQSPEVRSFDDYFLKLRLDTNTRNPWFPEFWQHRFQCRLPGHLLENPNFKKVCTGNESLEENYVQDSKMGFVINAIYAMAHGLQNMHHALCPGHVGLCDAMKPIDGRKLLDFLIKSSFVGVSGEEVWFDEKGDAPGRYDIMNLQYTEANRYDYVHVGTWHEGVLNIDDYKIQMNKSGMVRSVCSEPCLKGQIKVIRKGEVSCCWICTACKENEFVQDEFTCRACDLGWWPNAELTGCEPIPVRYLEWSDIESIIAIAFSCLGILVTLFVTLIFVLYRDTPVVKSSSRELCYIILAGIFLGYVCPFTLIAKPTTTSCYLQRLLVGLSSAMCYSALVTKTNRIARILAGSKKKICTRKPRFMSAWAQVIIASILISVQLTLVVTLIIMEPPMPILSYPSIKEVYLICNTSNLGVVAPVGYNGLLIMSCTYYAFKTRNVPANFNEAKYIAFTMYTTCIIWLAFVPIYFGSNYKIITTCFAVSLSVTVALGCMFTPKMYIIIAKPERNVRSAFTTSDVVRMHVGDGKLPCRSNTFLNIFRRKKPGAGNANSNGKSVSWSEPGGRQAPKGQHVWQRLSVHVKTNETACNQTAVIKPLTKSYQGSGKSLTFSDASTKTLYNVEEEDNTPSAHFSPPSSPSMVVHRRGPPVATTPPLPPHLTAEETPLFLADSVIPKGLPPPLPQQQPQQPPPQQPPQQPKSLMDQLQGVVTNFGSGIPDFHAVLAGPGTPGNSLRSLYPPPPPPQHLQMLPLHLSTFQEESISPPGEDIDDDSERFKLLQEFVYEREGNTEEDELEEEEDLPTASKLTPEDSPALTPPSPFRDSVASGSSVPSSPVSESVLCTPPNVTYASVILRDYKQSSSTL

For the compound `O=C1CCCc2nc(C#Cc3ccccc3)ccc21`, the outcome in assay [1] and in [6] was Active. In addition, the Activity is 3.2 in assay [2] and 2 in assay [3]. Further, the half-maximal effective concentration (EC50) in assay [4] came to 34 nM. In [5], this compound had a Ki of 800 nM.
Take `CC1(C)CC(=O)c2cc(C#N)c(N3CCN(c4ccc(F)cc4)CC3)nc2C1`: the IC50 in assay [7] is 160 nM. In addition, in assay [8], the outcome was inactive.
As to `CCc1nc(C#N)c(N2CCc3ccccc3CC2)nc1C`, the IC50 in assay [7] worked out at 6 nM.
Turning to `O=C(NC12CC3CC(CC(C3)C1)C2)c1cnc2ccccc2c1`, the half-maximal inhibitory concentration (IC50) in assay [7] is 52 nM.
For `COC(=O)c1ccc(C#Cc2ccccc2)nc1`, in assay [5], the 50% inhibitory concentration (IC50) turned out to be 4600 nM and the affinity corresponds to a Ki of 1400 nM.
On to `O=C1CCCc2nc(C#Cc3ccccn3)ccc21`, for which, in assay [5], the concentration for half-maximal inhibition (IC50) came out at 60000 nM and the Ki came out at 2360 nM.
In the case of `CC1(C)CC(=O)c2cc(C#N)c(N3CCc4ccccc4C3)nc2C1`, in assay [7], the IC50 was found to be 1500 nM. Besides, in assay [8], the result was inactive.
Turning to `CC1(C)CC(=O)c2cc(-c3cncnc3)c(NC3CCCC3)nc2C1`, the outcome in [8] and in assay [9] was inactive.
`O=C1CCCc2nc(N3CCN(c4ccccc4)CC3)ccc21`: the IC50 in assay [7] was determined as 10400 nM. Further, the result in assay [8] was inactive.
`CC1(C)CC(=O)c2cc(Cl)c(NC3CCCC3)nc2C1`: in assay [10], the IC50 worked out at 7900 nM.
On to `CN(Cc1ccccc1)c1nc2c(cc1C#N)C(=O)CCC2`, for which the results for the half-inhibitory concentration (IC50) in assay [7] and in assay [5] were 25000 nM and 80000 nM, respectively.
Take `CC1(C)CC(=O)c2cc(-c3nn[nH]n3)c(NC3CCCC3)nc2C1`: in assay [8], the result was inactive. The same compound gave an IC50 in assay [10] of 13000 nM.
Regarding `O[C@H]1CCCc2nc(C#Cc3ccccc3)ccc21`, the EC50 in assay [11] is 1080 nM; in assay [4], 250 nM. Moreover, the Activity amounted to 2.5 in assay [2] and 2 in [3]. The compound further registered an inhibition constant Ki in assay [5] of 9280 nM.
As for `CC1(C)CC(=O)c2cc(C#N)c(SCc3ccccc3)nc2C1`, the half-maximal inhibitory concentration (IC50) stood at 4800 nM in [7] and 57000 nM in [5].
With `CC1(C)CC(=O)c2cc([N+](=O)[O-])c(NC3CC=C(c4ccc(F)cc4)CC3)nc2C1` (stereo not given), the result in assay [8] was inactive. In addition, the IC50 in [10] amounted to 12000 nM.
Turning to `CC1(C)CC(=O)c2ccc(NCc3ccccc3)nc2C1`, the IC50 in assay [7] came to 45000 nM; in [5], 8100 nM.
Take `OC1CCCc2nc(C#Cc3ccccc3)ccc21` (stereo not given): the values for the 50% effective concentration (EC50) in assay [11] and in [4] were 1130 nM and 490 nM, respectively. Further, the results for the Activity in assay [2] and in assay [3] were 2 and 2.2, respectively. For the same compound, the Ki in [5] came to 7600 nM.
Turning to `CC1(C)CC(=O)c2cc(C#N)c(NC3CCCCC3)nc2C1`, the concentration for half-maximal inhibition (IC50) in assay [7] worked out at 4000 nM. Moreover, the outcome in assay [8] was inactive.
`CC1(C)CC(=O)c2cc(C#N)c(NC34CC5CC(CC(C5)C3)C4)nc2C1`: in assay [8], the result was inactive.
With `CN(Cc1ccccc1)c1nc2c(cc1C#N)C(=O)CC(C)(C)C2`, in assay [7], the IC50 was found to be 5300 nM. In assay [8], the outcome was inactive.
In [5], `CC1(C)CC(=O)c2ccc(C#Cc3ccccn3)nc2C1` displayed a concentration for half-maximal inhibition (IC50) of 2600 nM and an inhibitory constant (Ki) of 210 nM.
As for `CC1(C)CC(=O)c2cc(C#N)c(NC3Cc4ccccc4C3)nc2C1`, the IC50 in assay [7] stood at 1900 nM. For the same compound, in [8], the outcome was inactive.
Take `CC1(C)CC(=O)c2cc(C#N)c(N3CC=C(c4ccccc4)CC3)nc2C1`: in [7], the IC50 is less than 1000 nM. The result in assay [8] was inactive.
Consider `O=C(NC12CC3CC(CC(C3)C1)C2)c1ccc2ccccc2n1`, for which the half-maximal inhibitory concentration (IC50) in assay [7] came to 440 nM.
For `CC1(C)CCc2nc(C#Cc3ccccc3)ccc2C1=O`, in assay [5], the IC50 was 23 nM and the Ki amounted to 51 nM.
In the case of `CN(C)C(=O)c1cc2c(nc1NC1CCCC1)CC(C)(C)CC2=O`, the concentration for half-maximal inhibition (IC50) in assay [5] is 58000 nM; in assay [10], 21000 nM.
In assay [5], `COC1CCCc2nc(C#Cc3ccccc3)ccc21` (stereo not given) came in with an IC50 of 80 nM and a Ki of 139 nM.
As to `CC1(C)CC(=O)c2ccc(OCc3ccccc3)nc2C1`, the half-maximal inhibitory concentration (IC50) worked out at 21000 nM in assay [7] and 12000 nM in assay [5].
As to `C(#Cc1ccc2c(n1)CCCC2)c1ccccc1`, in [5], the IC50 is 510 nM and the Ki came out at 1500 nM.
Turning to `CC1(C)CC(=O)c2cc(C(=O)O)c(NC3CCCC3)nc2C1`, the result in [8] was inactive. This compound yielded an IC50 in assay [10] of 23000 nM.
For `O=C(NC12CC3CC(CC(C3)C1)C2)c1cnc2ccccc2n1`, the IC50 in assay [7] was determined as 5 nM.
Turning to `COc1ccc(N2CCN(c3nc4c(cc3C#N)C(=O)CC(C)(C)C4)CC2)cc1`, the 50% inhibitory concentration (IC50) in [7] turned out to be 7600 nM. Besides, the result in assay [8] was inactive.
Turning to `CC1(C)CC(=O)c2cc(C#N)c(N3CC=C(c4ccc(F)cc4)CC3)nc2C1`, in assay [7], the IC50 is 110 nM. In [8], the result was inactive.
As for `CCCCCCNc1nc2c(cc1C#N)C(=O)CC(C)(C)C2`, the 50% inhibitory concentration (IC50) in assay [7] was 2600 nM. For the same compound, in assay [8], the outcome was inactive.
`O[C@@H]1CCCc2nc(C#Cc3ccccc3)ccc21`: the EC50 was 980 nM in assay [11] and 180 nM in [4]. In addition, the Activity in assay [2] came out at 2.5; in assay [3], 3.1. The same compound displayed an inhibitory constant (Ki) in assay [5] of 4710 nM.
As to `N#Cc1cc2c(nc1NC1CCCCC1)CCCC2=O`, in [7], the IC50 worked out at 3000 nM. Besides, in assay [8], the result was inactive.
Consider `CC1(C)CC(=O)c2cc(Br)c(N3CCN(c4ccc(F)cc4)CC3)nc2C1`, for which the results for the IC50 in assay [7] and in assay [5] were no more than 1000 nM and 37000 nM, respectively.
On to `CCCNc1nc2c(cc1C#N)C(=O)CC(C)(C)C2`, for which the IC50 in [7] turned out to be 2300 nM. The outcome in assay [8] was inactive.
As for `N#Cc1cc2c(nc1SCc1ccccc1)CCCC2=O`, the concentration for half-maximal inhibition (IC50) in assay [7] turned out to be 30000 nM. Further, in assay [8], the outcome was inactive.
Regarding `O=C1CCCc2nc(OCc3ccccc3)ccc21`, the half-maximal inhibitory concentration (IC50) was found to be 25000 nM in assay [7] and 1900 nM in assay [5].
Turning to `CCCCNc1nc2c(cc1C#N)C(=O)CC(C)(C)C2`, in [7], the 50% inhibitory concentration (IC50) stood at 1700 nM. In [8], the result was inactive.
Consider `CC1(C)CC(=O)c2cc(C#N)c(NC3CCCC3)nc2C1`, for which the 50% inhibitory concentration (IC50) is 78 nM in [7] and 49000 nM in assay [5].
Take `CC1(C)CC(=O)c2cc(C#N)c(NCc3ccccc3)nc2C1`: in assay [7], the concentration for half-maximal inhibition (IC50) amounted to 2500 nM. Besides, in assay [8], the outcome was inactive.
With `CC1(C)CC(=O)c2cc(N3CCOCC3)c(N3CC=C(c4ccc(F)cc4)CC3)nc2C1`, the outcome in [8] was inactive. For the same compound, it took 15000 nM to reach half-maximal inhibition in assay [10] (IC50).
With `CC1(C)CC(=O)c2cc(C#N)c(N3CCN(c4ccccc4)CC3)nc2C1`, in [7], the IC50 worked out at 130 nM. The outcome in [8] was inactive.
`O=C(NC12CC3CC(CC(C3)C1)C2)c1cnccn1`: the IC50 in [7] is 7000 nM.
As for `CC1(C)CC(=O)c2cc(Br)c(NC3CCCC3)nc2C1`, in assay [5], the IC50 was 29000 nM. The outcome in assay [9] was inactive.

A word on the EC50: it is the midpoint of the concentration-response curve. One may read the Ki as a measure of affinity in units of concentration, obtained from inhibition or displacement. A low value points to tighter binding. The term IC50 denotes the midpoint of a concentration-inhibition curve.

Values taken from ChEMBL document CHEMBL1140723, “Positive and negative modulation of group I metabotropic glutamate receptors” (J Med Chem, 2008).
